Rows were chosen to be rich in hits. Some 7.1% of all compounds tested hit in one or more screens of this group.
H69AR growth 86K: growth inhibitors of human H69AR lung tumor cells. H69AR lung tumor viability, ATP luminescence, 72 h; active compounds read low. viability, % at 10 µM. 85,000 tested, 6% active;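 active = viability at or below 40%; inactive = viability above 40%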;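 also: multidrug resistant small cell line overexpressing MRP-1 efflux transporter; 100% = mean luminescence of untreated control wells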
PTEN del growth: growth suppressors of cells with PTEN tumor suppressor deletion; HCT116 PTEN-null viability, CellTiter-Glo, 60 h; active compounds read low; viability, % at 10 µM; 140,000 tested, 1.2% active; AID 827;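 active = viability at or below a set limit, 4 SD under the median of all tested compounds, cut at about 3.7% in these data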;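 also: PTEN knockout HCT116 line with beta catenin targeted HCT116 as companion control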
HUVEC prolif 384: human endothelial cell proliferation inhibition; 86,000 tested, 1.1% active; HUVEC proliferation, CellTiter-Glo luminescence, 72 h; active compounds read low; viability, % at 10 µM (by protocol);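 active = viability at or below 30%; inactive = viability above 30%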;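 also: 100% = median luminescence of DMSO-only cell control wells on each plate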
Cav32 inh: blocks human Cav3.2 T-type calcium channel; Cav3.2-expressing cells, Fluo-4 calcium fluorescence FDSS; active compounds read low; 100,000 tested, 4% active; B-score at 10 µM; O95180;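 active = single-dose well whose peak fluorescence ratio is a statistical outlier from its plate by either plate-standardised score or position-corrected B-score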
Target sequence (O95180 whole entry, looked up): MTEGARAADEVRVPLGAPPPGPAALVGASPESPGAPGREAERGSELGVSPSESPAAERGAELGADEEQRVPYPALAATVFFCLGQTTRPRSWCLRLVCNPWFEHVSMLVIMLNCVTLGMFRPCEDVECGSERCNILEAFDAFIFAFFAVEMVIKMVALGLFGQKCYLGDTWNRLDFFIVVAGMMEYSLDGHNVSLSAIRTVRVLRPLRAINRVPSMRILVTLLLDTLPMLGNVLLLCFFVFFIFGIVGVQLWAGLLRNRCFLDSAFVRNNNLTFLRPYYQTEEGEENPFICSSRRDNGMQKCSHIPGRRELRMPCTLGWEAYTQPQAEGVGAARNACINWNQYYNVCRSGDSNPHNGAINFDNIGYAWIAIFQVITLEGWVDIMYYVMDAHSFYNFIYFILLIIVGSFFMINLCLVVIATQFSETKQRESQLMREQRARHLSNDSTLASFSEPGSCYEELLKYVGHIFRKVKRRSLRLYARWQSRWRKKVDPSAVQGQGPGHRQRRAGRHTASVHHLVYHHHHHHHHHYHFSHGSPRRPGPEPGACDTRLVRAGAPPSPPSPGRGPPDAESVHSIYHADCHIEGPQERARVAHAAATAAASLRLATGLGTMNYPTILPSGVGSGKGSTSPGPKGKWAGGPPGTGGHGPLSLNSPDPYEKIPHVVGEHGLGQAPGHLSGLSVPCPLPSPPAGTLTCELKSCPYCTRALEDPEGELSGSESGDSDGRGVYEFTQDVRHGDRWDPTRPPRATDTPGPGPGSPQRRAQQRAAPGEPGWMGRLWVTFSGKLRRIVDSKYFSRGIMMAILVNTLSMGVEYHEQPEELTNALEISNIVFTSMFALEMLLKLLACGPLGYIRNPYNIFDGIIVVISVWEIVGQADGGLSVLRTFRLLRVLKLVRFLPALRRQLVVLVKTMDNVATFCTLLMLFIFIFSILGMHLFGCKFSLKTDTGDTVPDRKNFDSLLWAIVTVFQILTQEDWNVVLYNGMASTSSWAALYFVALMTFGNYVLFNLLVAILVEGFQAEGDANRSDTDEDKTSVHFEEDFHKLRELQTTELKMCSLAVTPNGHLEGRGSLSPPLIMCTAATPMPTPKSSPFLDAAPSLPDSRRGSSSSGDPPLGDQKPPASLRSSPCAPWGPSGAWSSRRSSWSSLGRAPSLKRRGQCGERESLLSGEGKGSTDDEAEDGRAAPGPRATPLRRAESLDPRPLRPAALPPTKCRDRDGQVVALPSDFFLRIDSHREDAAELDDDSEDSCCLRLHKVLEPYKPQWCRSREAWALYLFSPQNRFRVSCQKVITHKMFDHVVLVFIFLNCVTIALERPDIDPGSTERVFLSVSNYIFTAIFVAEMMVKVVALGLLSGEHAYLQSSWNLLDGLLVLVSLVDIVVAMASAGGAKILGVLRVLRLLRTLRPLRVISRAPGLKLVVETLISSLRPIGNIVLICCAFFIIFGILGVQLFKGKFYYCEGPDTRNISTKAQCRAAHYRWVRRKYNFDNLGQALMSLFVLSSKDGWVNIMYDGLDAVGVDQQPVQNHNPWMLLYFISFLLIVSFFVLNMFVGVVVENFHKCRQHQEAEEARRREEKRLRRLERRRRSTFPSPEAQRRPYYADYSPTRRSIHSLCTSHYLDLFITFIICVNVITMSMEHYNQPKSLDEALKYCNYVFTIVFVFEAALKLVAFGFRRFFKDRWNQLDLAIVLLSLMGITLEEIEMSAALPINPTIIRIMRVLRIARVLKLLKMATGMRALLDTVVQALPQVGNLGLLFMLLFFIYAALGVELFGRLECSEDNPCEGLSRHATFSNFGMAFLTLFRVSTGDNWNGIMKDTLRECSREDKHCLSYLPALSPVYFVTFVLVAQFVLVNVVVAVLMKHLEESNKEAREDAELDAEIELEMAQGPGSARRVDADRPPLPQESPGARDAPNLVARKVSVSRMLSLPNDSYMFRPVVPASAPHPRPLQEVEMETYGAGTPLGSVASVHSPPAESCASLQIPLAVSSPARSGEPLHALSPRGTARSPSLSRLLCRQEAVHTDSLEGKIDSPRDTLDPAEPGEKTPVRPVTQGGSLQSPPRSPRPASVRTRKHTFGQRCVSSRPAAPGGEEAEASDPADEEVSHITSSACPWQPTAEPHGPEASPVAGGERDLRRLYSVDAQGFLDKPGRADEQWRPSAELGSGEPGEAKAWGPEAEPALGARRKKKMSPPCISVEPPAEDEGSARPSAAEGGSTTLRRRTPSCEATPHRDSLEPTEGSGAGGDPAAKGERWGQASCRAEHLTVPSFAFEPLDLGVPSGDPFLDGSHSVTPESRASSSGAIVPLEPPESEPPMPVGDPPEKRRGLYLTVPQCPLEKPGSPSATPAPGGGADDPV
HCT116 bCat-KO: beta-catenin-lacking colon tumor cell growth suppression; HCT116 beta-catenin knockout viability, CellTiter-Glo, 60 h; active compounds read low; viability, % at 10 µM; 140,000 tested, 1.5% active; AID 818;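 active = viability at or under a set limit, the compound median less 4 SD, cut at about 6% in these data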;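 also: 0% = Hyamine 1622 control at 20 µM and 100% = untreated cell control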
Lung fibro prol: blocks proliferation of human lung fibroblasts | LL 47 human lung fibroblast viability, ATP luminescence; active compounds read low | viability, % at 10 µM | 85,000 tested, 1.1% active | AID 719;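 active = viability at or below 50% in the single dose screen; inactive = viability above 50%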;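 also: compound exposure lasted 72 h before the ATP readout; 100% = median luminescence of untreated cell-only wells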
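test system = LL 47 human lung fibroblasts | amount = 1,150 fibroblasts seeded per well | medium = 15% FBS in IMEM | times = overnight cell rest, 72 h compound treatment at 37 °C | measured by = CellTiter-Glo luminescence measuring cellular ATP | read-out = viability percentage against median untreated-cell control | benchmarks = cell-only wells, no compound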
The depositor's hits bear a star.

What do the screens show for `O=C(Nc1ccccc1C(F)(F)F)N1CCCCCC1`?
H69AR growth 86K: 87.7; PTEN del growth: 92.5; HUVEC prolif 384: 88.8; Cav32 inh: 0.543; HCT116 bCat-KO: 90.3; Lung fibro prol: 100.6

How did O=C1CC(Sc2nnc(-c3ccccc3O)o2)C(=O)N1c1ccccc1 (stereo not drawn) do in these assays?
H69AR growth 86K: 1.7*; PTEN del growth: 89.1; HUVEC prolif 384: 95.9; HCT116 bCat-KO: 97.6; Lung fibro prol: 2.4*

Results for CCOc1ccc2[nH]c(=O)c(CN(Cc3cccs3)C(CC)c3nnnn3C(C)(C)CC)cc2c1 (stereo not drawn) ?
H69AR growth 86K: 4.9*; PTEN del growth: 17.7; HUVEC prolif 384: 55.6; Cav32 inh: -6.23*; HCT116 bCat-KO: 29.8; Lung fibro prol: 61.8

What do the screens show for `O=C(Nc1cccnc1Cl)C1c2ccccc2Oc2ccccc21`?
H69AR growth 86K: 91.2; PTEN del growth: 85.2; HUVEC prolif 384: 101.9; Cav32 inh: 0.00592; HCT116 bCat-KO: 74.5; Lung fibro prol: 105.4

What do the screens show for `COc1ccc(-n2nnnc2SCC(=O)Nc2nnc(C)s2)cc1`?
PTEN del growth: 97.0; Cav32 inh: 2.26; HCT116 bCat-KO: 105.5

How did O=C(CSc1nc2ccccc2o1)NC(=O)NCc1ccco1 do in these assays?
H69AR growth 86K: 97.2; PTEN del growth: 96.8; HUVEC prolif 384: 101.6; Cav32 inh: -1.08; HCT116 bCat-KO: 106.5; Lung fibro prol: 101.4

What do the screens show for `O=C1CSC(c2ccccn2)N1Cc1cn2ccccc2n1` (stereo not drawn)?
H69AR growth 86K: 93.7; PTEN del growth: 79.2; HUVEC prolif 384: 99.8; HCT116 bCat-KO: 79.2; Lung fibro prol: 13.7*

What do the screens show for `CCc1ccc(NC(=O)C(CC)Sc2nc3cc4c(cc3c(=O)n2Cc2ccco2)OCO4)cc1` (stereo not drawn)?
H69AR growth 86K: 9.8*; PTEN del growth: 15.3; HUVEC prolif 384: 35.4; Cav32 inh: -3.4; HCT116 bCat-KO: 1.8*; Lung fibro prol: 28.2*

Results for Cc1nn(Cc2ccc(Cl)c(Cl)c2)c(C)c1NC(=O)c1cc(-c2ccc3c(c2)OCO3)on1 ?
H69AR growth 86K: 1.4*; PTEN del growth: 1.8*; HUVEC prolif 384: 12.2*; Cav32 inh: -2.57; HCT116 bCat-KO: 1.5*; Lung fibro prol: 76.4

How did OCCNCc1cc(Br)ccc1OCc1ccc(Cl)cc1 do in these assays?
PTEN del growth: 67.1; HCT116 bCat-KO: 62.0

Results for COc1nnc(-c2ccc(N3CCCCC3)c(NC(=O)C3CCCCC3)c2)c2ccccc12 ?
H69AR growth 86K: 8.7*; PTEN del growth: 11.8; HUVEC prolif 384: 65.6; HCT116 bCat-KO: 11.3; Lung fibro prol: 98.1

How did O=C(CCSc1nc2ccccc2s1)N/N=C/c1c(O)ccc2ccccc12 do in these assays?
PTEN del growth: 3.2*; HCT116 bCat-KO: 4.6*

Results for Cc1ccc(CC(=O)N2CCN(c3cccc(C(F)(F)F)c3)CC2)cc1 ?
H69AR growth 86K: 99.7; PTEN del growth: 86.3; HUVEC prolif 384: 117.6; Cav32 inh: -5.36*; HCT116 bCat-KO: 79.6; Lung fibro prol: 92.5

Results for O=C(NNC(=O)c1cccs1)c1ccc(Cl)c(Cl)c1 ?
PTEN del growth: 86.9; HCT116 bCat-KO: 91.7

How did O=C(CSc1nc(-c2ccco2)cc(C(F)(F)F)n1)Nc1cccnc1 do in these assays?
H69AR growth 86K: 20.5*; PTEN del growth: 65.2; HUVEC prolif 384: 69.0; Cav32 inh: -0.59; HCT116 bCat-KO: 67.8; Lung fibro prol: 85.1

Results for Oc1ccc(C2Nc3cccc4cccc(c34)N2)c(O)c1 ?
H69AR growth 86K: 17.0*; PTEN del growth: 81.3; HUVEC prolif 384: 82.3; Cav32 inh: 0.511; HCT116 bCat-KO: 94.8; Lung fibro prol: 82.8

How did Cc1ccc(-c2nnn(CC(=O)Nc3ccccc3-c3ccccc3)n2)c(-n2cnnn2)c1 do in these assays?
H69AR growth 86K: 97.9; PTEN del growth: 78.3; HUVEC prolif 384: 96.8; Cav32 inh: -0.364; HCT116 bCat-KO: 83.9; Lung fibro prol: 95.5

How did COc1cc(C(=O)ON=C2C(C)=CC(=O)C=C2C)cc(OC)c1OC do in these assays?
PTEN del growth: 84.7; Cav32 inh: -0.0224; HCT116 bCat-KO: 77.4

How did Clc1ccc(CNCc2cccs2)c(Cl)c1 do in these assays?
PTEN del growth: 96.1; HCT116 bCat-KO: 96.2

Results for COc1cc(/C=C/C(=O)N2CCCc3ccccc32)cc(OC)c1OC ?
PTEN del growth: 81.8; HCT116 bCat-KO: 81.2

How did O=C(c1ccc(Cl)cc1)c1c[nH]c(C(=O)C(Cl)(Cl)Cl)c1 do in these assays?
H69AR growth 86K: 2.4*; PTEN del growth: 2.5*; HUVEC prolif 384: 49.2; Cav32 inh: 0.359; HCT116 bCat-KO: 1.8*; Lung fibro prol: 44.1*

How did CC(c1ccccc1F)n1cc(C(=O)NCCc2ccco2)nn1 (stereo not drawn) do in these assays?
H69AR growth 86K: 57.4; PTEN del growth: 87.2; HUVEC prolif 384: 93.7; Cav32 inh: 0.024; HCT116 bCat-KO: 83.0; Lung fibro prol: 99.8

Results for O=C(Nc1ccc(Cl)c(Cl)c1)Nc1ccc(Br)cc1F ?
PTEN del growth: 4.0; HCT116 bCat-KO: 4.9*

How did O=C(NCc1ccco1)c1cc2sccc2n1Cc1ccccc1 do in these assays?
H69AR growth 86K: 62.5; PTEN del growth: 73.7; HUVEC prolif 384: 98.6; Cav32 inh: -5.61*; HCT116 bCat-KO: 81.9; Lung fibro prol: 91.0

What do the screens show for `Cc1ccc(Sc2ncnc3onc(C)c23)cc1`?
H69AR growth 86K: 78.0; PTEN del growth: 78.8; HUVEC prolif 384: 80.1; Cav32 inh: -0.0803; HCT116 bCat-KO: 82.7; Lung fibro prol: 91.5

Results for Cc1ccc(N(CC(=O)Nc2cc(Cl)ccc2Oc2ccccc2)S(C)(=O)=O)cc1C ?
PTEN del growth: 48.9; Cav32 inh: -5.85*; HCT116 bCat-KO: 64.5

What do the screens show for `COc1ccc(NC(=O)CSc2nc3ccccc3c3nc4ccccc4n23)cc1`?
PTEN del growth: 40.4; HCT116 bCat-KO: 52.8

Results for CSc1ccccc1NC(=O)CN(C1CCCCC1)S(C)(=O)=O ?
H69AR growth 86K: 100.4; PTEN del growth: 95.5; HUVEC prolif 384: 84.2; Cav32 inh: 0.714; HCT116 bCat-KO: 94.7; Lung fibro prol: 103.0

What do the screens show for `CCN(CC)S(=O)(=O)c1cccc(NC(=O)COC(=O)c2cc(C)oc2C)c1`?
PTEN del growth: 104.1; Cav32 inh: -5.99*; HCT116 bCat-KO: 84.3

Results for CCn1c(=O)c2c3c(sc2n2c(SCc4ccc(F)cc4)nnc12)CCCC3 ?
H69AR growth 86K: 15.6*; HUVEC prolif 384: 65.5; Lung fibro prol: 80.8

What do the screens show for `CCOC(=O)Cc1csc(NC(=O)CSc2nnnn2-c2ccc(CC)cc2)n1`?
H69AR growth 86K: 92.6; PTEN del growth: 92.9; HUVEC prolif 384: 94.6; Cav32 inh: -5.41*; HCT116 bCat-KO: 101.4; Lung fibro prol: 104.1

Results for CC(C)(C)SCCNC(=O)c1ccc(Cl)c([N+](=O)[O-])c1 ?
PTEN del growth: 94.2; HCT116 bCat-KO: 86.3

Assay outcomes from PubChem BioAssay.
